Laboratory results from ChEMBL document CHEMBL4425127 (J Med Chem, 2016).
pEC50, pIC50, pKd: −log10 of the molar value. Activity calls are given as the source filed them. The calls are words filed in the database; no cut-off is given here.

Key:
[1] = Inhibition of recombinant Influenza A virus (A/Anhui/1/2013(H7N9)) Neuraminidase N9 expressed in baculovirus infected insect cells using 4-MU-NANA as substrate preincubated for 30 mins followed by substrate addition by microplate reader analysis
How it was run: (§1)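 Purified recombinant NA, with activity pre-set to roughly 10–50 nM in PBS, preincubated with serial 5-fold inhibitor dilutions in PBS (top 1 mM) at 37 °C for 30 min. MUNANA solution (167 μM, PBS) then added. Fluorescence read at ex 355/em 460 nm.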

Influenza A virus [2] = experiment: (§2) Antiviral activity against Influenza A virus (A/Puerto Rico/8/34(H1N1)) infected in Balb/c mouse assessed as respiratory epithelium desquamation at 20 mg/kg qd administered intranasally as single dose at 2 hrs post infection measured after 7 days post infection by hematoxylin and eosin staining based microscopic analysis; type: functional, organism-based; conditions: A/Puerto Rico/8/1934(H1N1)
Influenza A virus [3] = experiment: (§3) Antiviral activity against Influenza A virus (A/Puerto Rico/8/34(H1N1)) infected in Balb/c mouse assessed as protection against lethal virus challenge by measuring mouse survival at 20 mg/kg administered intranasally as single dose at 2 hrs post infection measured up to 9 days post treatment; type: functional, organism-based; conditions: A/Puerto Rico/8/1934(H1N1)
How it was run: (§4)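 BALB/c mice (6 per group) inoculated intranasally under anaesthesia with 10^5 pfu in 40 μL PBS. Inhibitor given intranasally in 40 μL PBS, either daily for 7 days from day 1 or once at 2 h pi; PBS-treated infected and uninfected controls. Weight and survival followed for 14 days; death counted at 25% weight loss or moribund. Mantel–Cox test.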

Influenza A virus [4] = experiment: Antiviral activity against Influenza A virus (A/Puerto Rico/8/34(H1N1)) assessed as decrease in lung lesions at 20 mg/kg qd administered intranasally as single dose at 2 hrs post infection measured after 7 days post infection by hematoxylin and eosin staining based microscopic analysis; type: functional, organism-based; conditions: A/Puerto Rico/8/1934(H1N1)
Influenza A virus [5] = experiment: Antiviral activity against Influenza A virus (A/Puerto Rico/8/34(H1N1)) infected in Balb/c mouse assessed as bronchial wall thickening in lungs at 5 mg/kg qd administered intranasally for 7 days starting from 1 day post infection by hematoxylin and eosin staining based microscopic analysis; type: functional, organism-based; conditions: A/Puerto Rico/8/1934(H1N1)
Influenza A virus H3N2 [6] = experiment: Antiviral activity against Influenza A virus (A/Moscow/10/99(H3N2)) expressing A/Puerto Rico/8/34(H1N1) genes infected in MDCK cells assessed as reduction in viral replication after 72 hrs by hemagglutination test; type: functional, organism-based, A/Moscow/10/1999(H3N2); conditions: for pEC50: Influenza A virus, A/Moscow/10/1999(H3N2), MDCK, 72 h, read-out: EC50
Influenza A virus [7] = experiment: as §2, with “immune cell infiltration in lungs” for “respiratory epithelium desquamation”; type: functional, organism-based; conditions: A/Puerto Rico/8/1934(H1N1)
Influenza A virus [8] = experiment: Antiviral activity against Influenza A virus (A/Puerto Rico/8/34(H1N1)) infected in Balb/c mouse assessed as protection against lethal virus challenge by measuring mouse survival at 5 to 10 mg/kg qd administered intranasally for 7 days starting from 1 day post infection measured for 14 days; type: functional, organism-based; conditions: A/Puerto Rico/8/1934(H1N1); how it was run: as §4
Influenza A virus [9] = experiment: Antiviral activity against Influenza A virus (A/Anhui/1/2013(H7N9)) expressing A/Puerto Rico/8/34(H1N1) genes infected in MDCK cells assessed as reduction in viral replication after 72 hrs by hemagglutination test; type: functional, organism-based
Influenza A virus [10] = experiment: as §2, with “bronchial wall thickening in lungs” for “respiratory epithelium desquamation”; type: functional, organism-based; conditions: A/Puerto Rico/8/1934(H1N1)
[11] = Binding affinity to recombinant Influenza A virus (A/Moscow/10/99(H3N2)) Neuraminidase N2 expressed in baculovirus infected insect cells measured up to 400 sec by surface plasmon resonance analysis; parameters: species or system Influenza A virus (A/Moscow/10/1999(H3N2))
How it was run: (§5)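 NA covalently immobilised on CM5 chip by amine coupling. Analyte passed over at several concentrations in running buffer. BSA served as negative control protein. Constants from a steady-state affinity model; triplicate experiments.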

Influenza A virus [12] = experiment: (§6) Antiviral activity against Influenza A virus (A/Puerto Rico/8/34(H1N1)) infected in Balb/c mouse assessed as protection against lethal virus challenge by measuring body weight at 20 mg/kg administered intranasally as single dose at 2 hrs post infection measured up to 9 days post treatment; type: functional, organism-based; conditions: A/Puerto Rico/8/1934(H1N1); how it was run: as §4
[13] = Inhibition of recombinant Influenza A virus (A/Moscow/10/99(H3N2)) Neuraminidase N2 expressed in baculovirus infected insect cells using 4-MU-NANA as substrate preincubated for 30 mins followed by substrate addition by microplate reader analysis; parameters: species or system Influenza A virus (A/Moscow/10/1999(H3N2)); how it was run: as §1
Influenza A virus [14] = experiment: Antiviral activity against Influenza A virus (A/Puerto Rico/8/34(H1N1)) infected in Balb/c mouse assessed as immune cell infiltration in lungs at 5 mg/kg qd administered intranasally for 7 days starting from 1 day post infection by hematoxylin and eosin staining based microscopic analysis; type: functional, organism-based; conditions: A/Puerto Rico/8/1934(H1N1)
Influenza A virus [15] = experiment: Antiviral activity against Influenza A virus (A/Puerto Rico/8/34(H1N1)) infected in Balb/c mouse assessed as protection against lethal virus challenge by measuring body weight at 5 to 10 mg/kg qd administered intranasally for 7 days starting from 1 day post infection measured for 14 days; type: functional, organism-based; conditions: A/Puerto Rico/8/1934(H1N1); how it was run: as §4
Influenza A virus [16] = experiment: Antiviral activity against Influenza A virus (A/Puerto Rico/8/34(H1N1)) infected in Balb/c mouse assessed as respiratory epithelium desquamation at 5 mg/kg qd administered intranasally for 7 days starting from 1 day post infection by hematoxylin and eosin staining based microscopic analysis; type: functional, organism-based; conditions: A/Puerto Rico/8/1934(H1N1)
Influenza A virus [17] = experiment: Antiviral activity against Influenza A virus (A/Puerto Rico/8/34(H1N1)) assessed as decrease in lung lesions at 10 mg/kg qd administered intranasally for 7 days starting from 1 day post infection by hematoxylin and eosin staining based microscopic analysis; type: functional, organism-based; conditions: A/Puerto Rico/8/1934(H1N1)
[18] = Half life in Sprague-Dawley rat at 6 umol/kg, iv by HPLC analysis; type: ADME, organism-based; conditions: in vivo
How it was run: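 Rats (n = 5) received a single tail-vein injection in physiological saline. Plasma levels measured by HPLC, using a reversed-phase C18 gradient with ammonium-containing aqueous/acetonitrile eluents over 5 min at 0.6 mL/min.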

Influenza A virus H3N2 [19] = experiment: Induction of viral aggregation in Influenza A virus (A/Moscow/10/99(H3N2)) at 1 mM after 3 hrs by transmission electron microscopic analysis; type: functional, organism-based; conditions: A/Moscow/10/1999(H3N2)
How it was run: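 Virus (10^7 pfu in 150 μL DMEM) incubated at 37 °C for 3 h with 10 μL of 1 mM inhibitor stock in PBS, or without; then processed for transmission electron microscopy.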

[20] = Aqueous solubility of compound; type: physicochemical; conditions: buffer
Influenza A virus [21] = experiment: as §6, with “14” for “9”, “treatment relative to control” for “treatment”; type: functional, A/Puerto Rico/8/1934(H1N1); how it was run: as §4
MDCK = experiment: Cytotoxicity against MDCK cells assessed as reduction in cell viability after 72 hrs by MTT assay; type: cell-based, Canis lupus familiaris; conditions: dog
Influenza A virus [22] = experiment: Antiviral activity against Influenza A virus (A/Puerto Rico/8/34(H1N1)) infected in MDCK cells assessed as plaque reduction after 72 hrs by toluidine blue staining based method; type: functional, A/Puerto Rico/8/1934(H1N1)
Influenza A virus [23] = experiment: as §3, with “14” for “9”, “treatment relative to control” for “treatment”; type: functional, A/Puerto Rico/8/1934(H1N1); how it was run: as §4
[24] = molecular target: Neuraminidase (Influenza A virus (A/Memphis/1/1971(H3N2))) (UniProt P03471); experiment: Binding affinity to recombinant Influenza A virus (A/Moscow/10/99(H3N2)) Neuraminidase N2 expressed in baculovirus infected insect cells at 100 to 1000 nM measured up to 160 sec by surface plasmon resonance analysis; how it was run: as §5
Sequence of Neuraminidase (Influenza A virus (A/Memphis/1/1971(H3N2))) (P03471 whole entry): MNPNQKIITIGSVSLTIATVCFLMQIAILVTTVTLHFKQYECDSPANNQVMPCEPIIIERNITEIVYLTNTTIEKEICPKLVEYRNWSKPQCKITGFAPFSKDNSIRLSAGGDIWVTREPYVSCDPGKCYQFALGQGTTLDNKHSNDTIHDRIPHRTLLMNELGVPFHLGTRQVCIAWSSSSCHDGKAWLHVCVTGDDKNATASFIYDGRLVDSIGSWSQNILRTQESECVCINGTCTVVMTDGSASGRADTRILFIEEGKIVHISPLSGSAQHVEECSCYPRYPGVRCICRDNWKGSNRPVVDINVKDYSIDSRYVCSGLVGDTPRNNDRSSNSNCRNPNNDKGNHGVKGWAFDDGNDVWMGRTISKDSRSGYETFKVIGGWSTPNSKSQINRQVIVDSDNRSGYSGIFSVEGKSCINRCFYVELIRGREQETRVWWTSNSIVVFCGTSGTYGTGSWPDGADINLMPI

With `CC(=O)N[C@H]1[C@H]([C@H](O)[C@H](O)CO)OC(C(=O)O)=C[C@@H]1NC(=N)N` [ZANAMIVIR] the pIC50 [1] was 8.82, the Activity (Influenza A virus [2]) was “inactive” and the Activity (Influenza A virus [3]) was “inactive”. The Activity (Influenza A virus [4]) was “inactive”, the Activity (Influenza A virus [5]) was “inactive” and the pEC50 (Influenza A virus H3N2 [6]) was 7.75. The Activity (Influenza A virus [7]) was “inactive”, the Activity (Influenza A virus [8]) was “Active” and the pEC50 (Influenza A virus [9]) was 8.21. The Activity (Influenza A virus [10]) was “inactive”, the pKd [11] was 8.96 and the Activity (Influenza A virus [12]) was “inactive”. For the same compound, the pIC50 [13] was 8.52, the Activity (Influenza A virus [14]) was “inactive” and the Activity (Influenza A virus [15]) was “Active”. The Activity (Influenza A virus [16]) was “inactive” and the Activity (Influenza A virus [17]) was “inactive”.

For `CC(=O)N[C@H]1[C@H]([C@H](OC(=O)NCCOCCOCCOCCOCCOCCOCCOCCOCCOCCOCCOCCOCc2cn(CC(Cn3cc(COCCOCCOCCOCCOCCOCCOCCOCCOCCOCCOCCOCCNC(=O)O[C@@H]([C@@H]4OC(C(=O)O)=C[C@H](NC(=N)N)[C@H]4NC(C)=O)[C@H](O)CO)nn3)(Cn3cc(COCCOCCOCCOCCOCCOCCOCCOCCOCCOCCOCCOCCNC(=O)O[C@@H]([C@@H]4OC(C(=O)O)=C[C@H](NC(=N)N)[C@H]4NC(C)=O)[C@H](O)CO)nn3)Cn3cc(COCCOCCOCCOCCOCCOCCOCCOCCOCCOCCOCCOCCNC(=O)O[C@@H]([C@@H]4OC(C(=O)O)=C[C@H](NC(=N)N)[C@H]4NC(C)=O)[C@H](O)CO)nn3)nn2)[C@H](O)CO)OC(C(=O)O)=C[C@@H]1NC(=N)N` (stereo partly specified), the half-life [18] was 72 min, the pIC50 [1] was 9.10 and the Activity (Influenza A virus H3N2 [19]) was “inactive”. The solubility [20] was “Soluble”, the Activity (Influenza A virus [2]) was “Active” and the Activity (Influenza A virus [4]) was “Active”. The Activity (Influenza A virus [5]) was “Active”, the pEC50 (Influenza A virus H3N2 [6]) was 8.46 and the Activity (Influenza A virus [7]) was “Active”. The Activity (Influenza A virus [8]) was “Active”, the pEC50 (Influenza A virus [9]) was 8.92 and the Activity (Influenza A virus [10]) was “Active”. For the same compound, the Activity (Influenza A virus [21]) was 100%, the Activity (MDCK) was “Non-Toxic” and the Activity (Influenza A virus [22]) was <4 nM. For the same compound, the pIC50 [13] was 8.55, the Activity (Influenza A virus [23]) was 100% and the Activity (Influenza A virus [14]) was “Active”. For the same compound, the Activity (Influenza A virus [15]) was “Active”, the Activity (Influenza A virus [16]) was “Active” and the Activity (Influenza A virus [17]) was “Active”.

For `COCCOCCOCCOCCOCCOCCOCCOCCOCCOCc1cn(CC(Cn2cc(COCCOCCOCCOCCOCCOCCOCCOCCOCCOC)nn2)(Cn2cc(COCCOCCOCCOCCOCCOCCOCCOCCOCCOC)nn2)Cn2cc(COCCOCCOCCOCCOCCOCCOCCOCCOCCOC)nn2)nn1`, the EC50 (Influenza A virus H3N2 [6]) was “Not Active”, the Activity [24] was “inactive” and the Activity (MDCK) was “Non-Toxic”.

In the case of `CC(=O)N[C@@H]1[C@H]([C@@H](OC(=O)NCCOCCOCCOCCOCCOCCOCc2cn(CC(Cn3cc(COCCOCCOCCOCCOCCOCCNC(=O)O[C@@H]([C@@H]4OC(C(=O)O)=C[C@H](NC(=N)N)[C@H]4NC(C)=O)[C@H](O)CO)nn3)(Cn3cc(COCCOCCOCCOCCOCCOCCNC(=O)O[C@@H]([C@@H]4OC(C(=O)O)=C[C@H](NC(=N)N)[C@H]4NC(C)=O)[C@H](O)CO)nn3)Cn3cc(COCCOCCOCCOCCOCCOCCNC(=O)O[C@@H]([C@@H]4OC(C(=O)O)=C[C@H](NC(=N)N)[C@H]4NC(C)=O)[C@H](O)CO)nn3)nn2)[C@H](O)CO)OC(C(=O)O)=C[C@@H]1NC(=N)N` (stereo partly specified), the pIC50 [1] was 9.00, the solubility [20] was “Soluble” and the pKd [11] was 8.82. It also gave a pIC50 [13] of 8.42.

For `CC(=O)N[C@H]1[C@H]([C@H](O)[C@H](O)CO)OC(C(=O)O)=C[C@@H]1N=C(N)N` [ZANAMIVIR], the half-life [18] was 32 min and the Activity (MDCK) was “Non-Toxic”.

For `CCC(CC)O[C@@H]1C=C(C(=O)O)C[C@H](N)[C@H]1NC(C)=O` [OSELTAMIVIR CARBOXYLATE], the pIC50 [1] was 9.10, the pEC50 (Influenza A virus H3N2 [6]) was 8.15 and the pEC50 (Influenza A virus [9]) was 7.91. The Activity (MDCK) was “Non-Toxic” and the pIC50 [13] was 9.40.

In the case of `CC(=O)N[C@H]1[C@H]([C@H](OC(=O)NCCOCCOCCOCc2cn(CC(Cn3cc(COCCOCCOCCNC(=O)O[C@@H]([C@@H]4OC(C(=O)O)=C[C@H](NC(=N)N)[C@H]4NC(C)=O)[C@H](O)CO)nn3)(Cn3cc(COCCOCCOCCNC(=O)O[C@@H]([C@@H]4OC(C(=O)O)=C[C@H](NC(=N)N)[C@H]4NC(C)=O)[C@H](O)CO)nn3)Cn3cc(COCCOCCOCCNC(=O)O[C@@H]([C@@H]4OC(C(=O)O)=C[C@H](NC(=N)N)[C@H]4NC(C)=O)[C@H](O)CO)nn3)nn2)[C@H](O)CO)OC(C(=O)O)=C[C@@H]1NC(=N)N` (stereo partly specified), the pIC50 [1] was 8.60, the solubility [20] was “Soluble” and the pKd [11] was 8.66. The pIC50 [13] was 8.21.
